Results: PMC3137751 (Biochemistry, 2010)
Residue numbers refer to the chain shown, from its start. “And” between values parts separate entries of the source, which are not always exact repeats. Equal entries are not always repeated. Marks after values point to notes of the source that are not given here.

How the values were obtained:
[1] = target: T1, wild-type IDH1/IDH2 enzyme (Saccharomyces cerevisiae, UniProt P28241+P28834); assay: Ligand protection from diamide-induced inactivation; type: biochemical, yeast
T1 sequence (P28834 12-360): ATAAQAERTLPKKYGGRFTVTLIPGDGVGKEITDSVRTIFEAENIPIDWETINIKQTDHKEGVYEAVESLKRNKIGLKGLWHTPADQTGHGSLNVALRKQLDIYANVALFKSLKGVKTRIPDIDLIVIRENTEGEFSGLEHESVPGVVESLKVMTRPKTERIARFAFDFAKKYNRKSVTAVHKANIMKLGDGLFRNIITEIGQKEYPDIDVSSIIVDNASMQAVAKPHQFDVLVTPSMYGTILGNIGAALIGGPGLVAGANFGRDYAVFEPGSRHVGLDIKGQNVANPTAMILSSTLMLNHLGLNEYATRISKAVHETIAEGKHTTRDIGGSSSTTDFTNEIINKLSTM
T1 sequence (P28241 16-369): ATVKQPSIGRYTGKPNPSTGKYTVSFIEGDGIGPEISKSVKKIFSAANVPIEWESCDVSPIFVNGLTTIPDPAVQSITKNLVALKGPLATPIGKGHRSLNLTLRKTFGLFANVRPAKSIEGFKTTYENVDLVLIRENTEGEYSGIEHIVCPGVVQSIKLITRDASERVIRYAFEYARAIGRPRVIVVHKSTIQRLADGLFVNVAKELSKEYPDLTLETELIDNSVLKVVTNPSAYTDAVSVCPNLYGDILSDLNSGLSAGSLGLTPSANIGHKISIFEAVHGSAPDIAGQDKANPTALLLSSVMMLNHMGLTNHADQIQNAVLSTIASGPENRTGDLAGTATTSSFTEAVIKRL

^-5IDH1/IDH2 enzyme = target: T2, ^-5IDH1/IDH2 enzyme (Saccharomyces cerevisiae, UniProt P28241+P28834); assay: as above; type: biochemical, yeast
T2 sequence (P28834 17-360 limits assumed): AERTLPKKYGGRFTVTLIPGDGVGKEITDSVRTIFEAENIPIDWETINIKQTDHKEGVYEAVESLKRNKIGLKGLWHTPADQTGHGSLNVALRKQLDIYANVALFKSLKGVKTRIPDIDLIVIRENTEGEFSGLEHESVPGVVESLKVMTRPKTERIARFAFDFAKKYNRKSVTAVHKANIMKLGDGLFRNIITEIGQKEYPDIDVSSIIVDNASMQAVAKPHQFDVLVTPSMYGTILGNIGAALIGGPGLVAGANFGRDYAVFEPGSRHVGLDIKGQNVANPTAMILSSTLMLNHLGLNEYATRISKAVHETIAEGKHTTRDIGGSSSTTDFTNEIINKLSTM
T2 sequence (P28241 16-369): T1 sequence (P28241 16-369)

[2] = target: T3, IDH1/IDH2 enzyme (wild-type, octameric) (Saccharomyces cerevisiae, UniProt P28241+P28834); assay: Diamide inhibition of catalytic activity; type: biochemical, yeast
T3 sequence (P28834 12-360): T1 sequence (P28834 12-360)
T3 sequence (P28241 16-369): T1 sequence (P28241 16-369)
Method in brief: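 Purified His-tagged enzyme (E. coli BL21-Gold (DE3), IPTG-induced, Ni-NTA purified) at 1 μM in 50 mM Tris-HCl pH 7.4 is held 2 h on ice with a range of diamide concentrations from a fresh water stock. Activity is then assayed (40 mM Tris-HCl pH 7.4, 1 mM D-isocitrate, 4 mM MgCl2, 0.5 mM NAD+; NADH formation, 24 °C). Untreated activity is set as 100%, and the 50% value is read from the graphs.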

[3] = target: ^-5IDH1/IDH2 enzyme (truncated, octameric) (Saccharomyces cerevisiae, UniProt P28241+P28834); assay: Diamide inhibition of catalytic activity; type: biochemical, yeast
[4] = target: IDH1^G15D/IDH2 enzyme (tetrameric) (Saccharomyces cerevisiae, UniProt P28241+P28834, G26D); assay: Diamide inhibition of catalytic activity; type: biochemical, yeast
IDH1^G15D/IDH2 enzyme (tetrameric), sequence (P28834 12-360 G26D, one chain of several): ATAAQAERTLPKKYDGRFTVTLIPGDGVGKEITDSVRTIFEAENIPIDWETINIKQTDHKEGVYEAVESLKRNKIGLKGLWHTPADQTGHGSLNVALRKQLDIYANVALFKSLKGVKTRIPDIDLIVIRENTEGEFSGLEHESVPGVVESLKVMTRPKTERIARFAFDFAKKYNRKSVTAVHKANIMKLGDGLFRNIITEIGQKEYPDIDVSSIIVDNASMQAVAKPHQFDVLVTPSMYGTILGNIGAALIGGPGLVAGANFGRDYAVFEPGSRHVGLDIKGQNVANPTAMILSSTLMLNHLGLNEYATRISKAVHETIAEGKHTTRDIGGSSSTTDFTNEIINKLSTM

[5] = target: ^-5IDH1^G15D/IDH2 enzyme (tetrameric) (Saccharomyces cerevisiae, UniProt P28241+P28834, G26D); assay: Diamide inhibition of catalytic activity; type: biochemical, yeast
^-5IDH1^G15D/IDH2 enzyme (tetrameric), sequence (P28834 17-360 G26D, one chain of several): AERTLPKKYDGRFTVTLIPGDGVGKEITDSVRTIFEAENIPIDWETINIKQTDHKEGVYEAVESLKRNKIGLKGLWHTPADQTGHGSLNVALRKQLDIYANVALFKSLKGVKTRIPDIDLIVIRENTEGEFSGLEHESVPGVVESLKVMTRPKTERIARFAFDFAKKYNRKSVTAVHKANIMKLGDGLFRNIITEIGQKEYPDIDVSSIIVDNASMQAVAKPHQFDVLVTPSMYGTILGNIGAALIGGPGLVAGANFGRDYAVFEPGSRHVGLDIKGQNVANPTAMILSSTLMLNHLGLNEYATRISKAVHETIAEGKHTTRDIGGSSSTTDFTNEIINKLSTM

[6] = target: ^-5IDH1^D168K/IDH2 enzyme (tetrameric) (Saccharomyces cerevisiae, UniProt P28241+P28834, D179K); assay: Diamide inhibition of catalytic activity; type: biochemical, yeast
^-5IDH1^D168K/IDH2 enzyme (tetrameric), sequence (P28834 17-360 D179K, one chain of several): as the sequence (P28834 17-360 G26D, one chain of several) above, with D10G, D163K counted along it

IDH1/IDH2 enzyme = target: T4, IDH1/IDH2 enzyme (Saccharomyces cerevisiae, UniProt P28241+P28834); type: biochemical, yeast; conditions: no or low concentration (10 μM) of diamide, 2 h
T4 sequence (P28834 12-360): T1 sequence (P28834 12-360)
T4 sequence (P28241 16-369): T1 sequence (P28241 16-369)
Method in brief: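 Affinity-purified His-tagged enzyme (1 μM in 50 mM Tris-HCl pH 7.4) is treated 2 h on ice with 0 or 10 μM diamide. Then 3.5 μg samples are run on […] and stained with Coomassie blue to see the IDH2 Cys-150 disulfide band.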

IDH1^G15D/IDH2 enzyme = target: T5, IDH1^G15D/IDH2 enzyme (Saccharomyces cerevisiae, UniProt P28241+P28834, G26D); type: biochemical, yeast; conditions: 10 μM diamide, 2 h
T5 sequence (P28834 12-360 G26D): T1 sequence (P28834 12-360) with G15D
T5 sequence (P28241 16-369): T1 sequence (P28241 16-369)

cross-linking = target: the molecule itself; assay: cross-linking
[7] = target: T6, Yeast NAD+-specific isocitrate dehydrogenase (IDH) (Saccharomyces cerevisiae, UniProt P28241+P28834); assay: Kinetic analyses: isocitrate saturation velocity curves of purified IDH enzymes; type: biochemical; conditions: 100 μM AMP
T6 sequence (P28834 12-360): T1 sequence (P28834 12-360)
T6 sequence (P28241 16-369): T1 sequence (P28241 16-369)
Method in brief: (§1)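 His-tagged IDH purified by Ni2+-NTA, stored at −20 °C in elution buffer with 20% glycerol, quantified by A280. Assays at 24 °C used 40 mM Tris-HCl pH 7.4, 4 mM MgCl2 and 0.5 mM NAD+. D-isocitrate was varied 0–5 mM, with or without 100 μM AMP, and NADH formation was followed. Apparent S0.5 and Hill coefficients came from saturation curves, Vmax as maximum velocity per mg, over two independent experiments.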

[8] = system: Yeast NAD+-specific isocitrate dehydrogenase (IDH); assay: as above; type: biochemical
Method in brief: as §1

[9] = 2 h, read-out: reduction in activity

O=C(O)CC(O)(CC(=O)O)C(=O)O [citrate]
effect of citrate preincubation on diamide inhibition ([1]; 100 mM citrate, 4 mM MgCl2, 100 μM AMP for 15 min before 0.5 mM diamide): no inhibition by diamide was observed
effect of citrate preincubation on diamide inhibition (^-5IDH1/IDH2 enzyme; increasing citrate (0 to 100 mM), 4 mM MgCl2, 100 μM AMP before 0.16 mM diamide): essentially no effect

CN(C)C(=O)/N=N/C(=O)N(C)C [diamide]
IC50 [2]: 500 µM
IC50 [3]: 160 µM
increase in sensitivity to diamide relative to the IDH1/IDH2 enzyme ([3]; ^-5IDH1/IDH2 vs IDH1/IDH2, 120 min): ~ 3 fold and 3 fold
IC50 [4]: 6.5 µM
IC50 [5]: 7.5 µM
IC50 [6]: 13 µM
formation of IDH2 Cys-150 disulfide bond (IDH1/IDH2 enzyme): no formation of this bond
formation of IDH2 Cys-150 disulfide bond (IDH1^G15D/IDH2 enzyme): most of the IDH2 subunit is present as the disulfide bond form
inhibition at 500 µM [1, 9]: 63%
inhibition at 160 µM (^-5IDH1/IDH2 enzyme; [9]): 43%

B1: IDH2 subunit (natural protein, yeast)
chain: T1 sequence (P28241 16-369)
binding result (cross-linking): binds

B2: IDH1/IDH2: wild-type yeast NAD+-specific isocitrate dehydrogenase, octamer of IDH1 and IDH2 subunits, histidine tag on IDH1 (protein)
chain 1: T1 sequence (P28834 12-360)
chain 2: T1 sequence (P28241 16-369)
modifications: left off: histidine tag, C-terminal, kept
increase in the apparent affinity for isocitrate in the presence of AMP [7]: ~ 5 fold
Hill coef. with respect to isocitrate, − AMP ([8]; absence of AMP): 3.1
Vmax (apparent), + AMP ([8]; isocitrate velocity saturation curve, presence of 100 μM AMP): 32.3/32.3 (±0.7/0.4) ^b units/mg
Hill coef. with respect to isocitrate, + AMP ([8]; presence of 100 μM AMP): 3.5
